The source of these data is ChEMBL document CHEMBL1649109, “Antiparasitic activities and toxicities of individual enantiomers of the 8-aminoquinoline 8-[(4-amino-1-methylbutyl)amino]-6-methoxy-4-methyl-5-[3,4-dichlorophenoxy]quinoline succinate” (Antimicrob Agents Chemother, 2008).

Activity calls are given as the source filed them. The calls are words filed in the database; no cut-off is given here. Bounds are passed on as bounds.

Usually inhibition stands for the change of the read-out against control, counted positive when it falls. Usually ED50 stands for the dose that gives a 50% effect, or the effect in half of the subjects. As usually defined, the inhibition in vivo is the change of the read-out against control, counted positive when it falls.

Series [1] has as its system Leishmania donovani. Kind of series: Antileishmanial activity against Leishmania donovani HU3 infected in mouse assessed as inhibition of parasite burden at 5 mg/kg/day, sc for 5 days administered 7 days post-infection measured 14 days post-infection. Type of series: functional, organism-based. The essentials: (§1)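 Mice infected intravenously with 1 × 10^7 L. donovani (MHOM/ET/67/HU3) amastigotes. Starting 7 days post-infection, sodium stibogluconate was given subcutaneously once daily for 5 days, with doses expressed as SbV. Mice were killed 14 days post-infection. Parasite burdens were counted on liver impression smears and compared with an untreated control group. ED50 was obtained by linear regression.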

Series [2] has as its system Leishmania donovani. Nature of the series: Antileishmanial activity against Leishmania donovani HU3 infected in mouse assessed as inhibition of parasite burden administered subcutaneously once daily for 5 days after 7 days post-infection measured 14 days post-infection. In kind it is functional, organism-based. The method, boiled down: as §1
Series [3] has as its system Leishmania donovani. Kind of series: Antileishmanial activity against Leishmania donovani HU3 infected in mouse assessed as inhibition of parasite burden at 45 mg/kg/day, sc for 5 days administered 7 days post-infection measured 14 days post-infection. In kind it is functional, organism-based. The essentials:
as §1

Series [4] concerns Leishmania donovani. Nature of the series: Antileishmanial activity against Leishmania donovani HU3 infected in mouse assessed as inhibition of parasite burden at 15 mg/kg/day, sc for 5 days administered 7 days post-infection measured 14 days post-infection. Type of series: functional, organism-based. The method, boiled down:
as §1

The subject of series [5] is Plasmodium berghei. Nature of the series: Antimalarial activity against Plasmodium berghei KBG-173 infected in Swiss(CD-1) mouse assessed as parasitemia at 1 mg/kg/day, po treated for 3 days measured on day 6.
The test system of series [6] is Pneumocystis carinii. Kind of series: Antimicrobial activity against Pneumocystis carinii infected BALB/c mouse at 0.5 mg/kg/day, po after 21 days administered 4 weeks postinfection by methenamine silver nitrate staining method. Type of series: functional, organism-based. The method, boiled down: (§2)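 Female BALB/c mice, 6-8 weeks, immunosuppressed with dexamethasone […] in drinking water, then inoculated transtracheally with 10^6 P. carinii. From 4 weeks post-inoculation, drug given in drinking water for 3 weeks, 10 mice/group, intake monitored. Lung impression smears stained with Giemsa or methenamine silver, read blinded. Graded 0-5 on a log scale; group mean ± SE.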

The test system of series [7] is Pneumocystis carinii. Kind of series: Antimicrobial activity against Pneumocystis carinii infected BALB/c mouse at 1 mg/kg/day, po after 21 days administered 4 weeks postinfection by methenamine silver nitrate staining method. In kind it is functional, organism-based. The method, boiled down: as §2
The subject of series [8] is Plasmodium berghei. Kind of series: Antimalarial activity Plasmodium berghei KBG-173 infected in Swiss(CD-1) mouse assessed as survival at 2 mg/kg, po treated 1 day postinfection measured on day 30. Type of series: functional, organism-based. The arrangement: dose 2 mg/kg. The method, boiled down:
(§3)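 CD-1 mice, 5 weeks old, male or female, groups of five, infected with 5 × 10^4 P. berghei KBG-173 parasitized erythrocytes. One 2 mg/kg oral dose given on a single day, from day −3 to +2 relative to inoculation. Controls untreated. Read-out is increase in mean survival time over controls and number alive at day +30.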

Series [9] relates to Plasmodium berghei. Kind of series: Antimalarial activity Plasmodium berghei KBG-173 infected in Swiss(CD-1) mouse assessed as survival at 2 mg/kg, po treated 2 day postinfection measured on day 30. In kind it is functional, organism-based. The arrangement: dose 2 mg/kg. The method, boiled down:
as §3

Series [10] concerns Plasmodium berghei. Nature of the series: Antimalarial activity against Plasmodium berghei KBG-173 infected in Swiss(CD-1) mouse assessed as parasitemia at 0.25 mg/kg/day, po treated for 3 days measured on day 6.
Series [11] relates to Pneumocystis carinii. Nature of the series: Antimicrobial activity against Pneumocystis carinii infected BALB/c mouse at 5 mg/kg/day, po after 21 days administered 4 weeks postinfection by Giemsa staining method. In kind it is functional, organism-based. The method, boiled down: as §2
In series [12] the test system is Pneumocystis carinii. Nature of the series: Antimicrobial activity against Pneumocystis carinii infected BALB/c mouse at 0.5 mg/kg/day, po after 21 days administered 4 weeks postinfection by Giemsa staining method. In kind it is functional, organism-based. The method, boiled down:
as §2

In series [13] the test system is Plasmodium berghei. Kind of series: Antimalarial activity Plasmodium berghei KBG-173 infected in Swiss(CD-1) mouse assessed as mean survival time at 2 mg/kg, po pretreated 2 days before infection. Type of series: functional. The essentials:
as §3

For series [14], the system named is Plasmodium berghei. Nature of the series: Antimalarial activity against Plasmodium berghei KBG-173 infected in Swiss(CD-1) mouse assessed as survival at 4 mg/kg/day, po treated for 3 days measured on day 34. In kind it is functional, organism-based. The method, boiled down: (§4)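 CD-1 mice, 5 weeks old, male or female, groups of five, infected with 5 × 10^4 P. berghei KBG-173 parasitized erythrocytes. Drug in 0.5% hydroxyethylcellulose/0.1% Tween 80, given orally once daily on days 3, 4 and 5 post-infection. Parasitemia from blood films on day +6. Read-out also includes increase in mean survival time over controls and survivors at day +34.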

Series [15] has as its system Leishmania donovani. Kind of series: Antileishmanial activity against Leishmania donovani HU3 infected in mouse. Type of series: functional. The essentials: (§5)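 L. donovani HU3 amastigotes, 1 × 10^7 given IV to mice. From day 7 post-infection, dosed orally once daily for 5 days in 0.25% methylcellulose-10% ethanol; reference stibogluconate given SC. Mice killed at day 14 post-infection. Parasite burden counted on liver impression smears against untreated controls. ED50 from linear regression, with 95% confidence limits.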

Series [16] has as its system Pneumocystis carinii. Kind of series: Antimicrobial activity against Pneumocystis carinii infected BALB/c mouse at 0.1 mg/kg/day, po after 21 days administered 4 weeks postinfection by Giemsa staining method. Type of series: functional, organism-based.
In series [17] the test system is Leishmania donovani. Kind of series: Antileishmanial activity against Leishmania donovani HU3 infected in mouse assessed as inhibition of parasites in liver at 5 mg/kg/day, po treated for 5 days administered 7 days postinfection measured after 14 days post-infection. In kind it is functional. The essentials:
as §5

The test system of series [18] is Pneumocystis carinii. Nature of the series: Antimicrobial activity against Pneumocystis carinii infected BALB/c mouse at 0.25 mg/kg/day, po after 21 days administered 4 weeks postinfection by Giemsa staining method. Type of series: functional, organism-based. The essentials: as §2
Series [19] concerns Plasmodium berghei. Nature of the series: Antimalarial activity against Plasmodium berghei KBG-173 infected in Swiss(CD-1) mouse assessed as reduction in parasitemia at 4 mg/kg/day, po treated for 3 days measured on day 6. Type of series: functional. The arrangement: scale not given: the % may be the effect or the level left. The method, boiled down: as §4
The test system of series [20] is Pneumocystis carinii. Kind of series: Antimicrobial activity against Pneumocystis carinii infected BALB/c mouse at 5 mg/kg/day, po after 21 days administered 4 weeks postinfection by methenamine silver nitrate staining method. Type of series: functional, organism-based. The essentials:
as §2

Series [21] relates to Canis familiaris. Kind of series: Toxicity in Beagle dog assessed as increase in methemoglobin level at 0.64 mg/kg/day, po. Particulars: in vivo. The arrangement: route oral. In kind it is organism-based, Canis lupus familiaris. The essentials: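 Beagle dogs, one male and one female per enantiomer, given 0.64 mg/kg/day (0.5 mg/kg base) orally for 4 days. After a 5-week washout the same dogs received 1.91 mg/kg/day for 4 days. Methemoglobin sampled from days −6 to 36. Each dog's values are mean of duplicate determinations.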

Series [22] relates to Pneumocystis carinii. Kind of series: Antimicrobial activity against Pneumocystis carinii infected BALB/c mouse at 1 mg/kg/day, po after 21 days administered 4 weeks postinfection by Giemsa staining method. Type of series: functional, organism-based. The essentials:
as §2

Series [23] deals with Leishmania donovani. Kind of series: Antileishmanial activity against Leishmania donovani HU3 infected in mouse assessed as inhibition of parasites in liver at 100 mg/kg/day, po treated for 5 days administered 7 days postinfection measured after 14 days. In kind it is functional. The method, boiled down: as §5
Series [24] concerns Leishmania donovani. Kind of series: Antileishmanial activity against Leishmania donovani HU3 infected in mouse assessed as inhibition of parasites in liver at 10 mg/kg/day, po treated for 5 days administered 7 days postinfection measured after 14 days post-infection. Type of series: functional. The method, boiled down:
as §5

Series [25] concerns Plasmodium berghei. Kind of series: Antimalarial activity Plasmodium berghei KBG-173 infected in Swiss(CD-1) mouse assessed as survival at 2 mg/kg, po treated at day of infection measured on day 30. In kind it is functional, organism-based. The arrangement: dose 2 mg/kg. The essentials: as §3
Series [26] deals with Plasmodium berghei. Nature of the series: Antimalarial activity Plasmodium berghei KBG-173 infected in Swiss(CD-1) mouse assessed as mean survival time at 2 mg/kg, po pretreated 3 days before infection. In kind it is functional. The essentials:
as §3

In series [27] the test system is Leishmania donovani. Kind of series: Antileishmanial activity against Leishmania donovani HU3 infected in mouse assessed as inhibition of parasites in liver at 0.4 mg/kg/day, po treated for 5 days administered 7 days postinfection measured after 14 days post-infection. Type of series: functional. The essentials: as §5
Series [28] deals with Plasmodium berghei. Nature of the series: Antimalarial activity against Plasmodium berghei KBG-173 infected in Swiss(CD-1) mouse assessed as mean survival time at 0.25 mg/kg/day, po treated for 3 days. In kind it is functional. The method, boiled down: as §4
For series [29], the system named is Plasmodium berghei. Nature of the series: Antimalarial activity against Plasmodium berghei KBG-173 infected in Swiss(CD-1) mouse assessed as mean survival time at 1 mg/kg/day, po treated for 3 days. Type of series: functional. The essentials: as §4
Series [30] deals with Plasmodium berghei. Nature of the series: Antimalarial activity Plasmodium berghei KBG-173 infected in Swiss(CD-1) mouse assessed as survival at 2 mg/kg, po pretreated 1 day before infection measured on day 30. In kind it is functional, organism-based. The arrangement: dose 2 mg/kg. The method, boiled down: as §3
Series [31] has as its system Pneumocystis carinii. Nature of the series: Antimicrobial activity against Pneumocystis carinii infected BALB/c mouse at 0.25 mg/kg/day, po after 21 days administered 4 weeks postinfection by methenamine silver nitrate staining method. In kind it is functional, organism-based. The essentials: as §2
The test system of series [32] is Canis familiaris. Nature of the series: Toxicity in Beagle dog assessed as increase in methemoglobin level at 6.4 mg/kg/day, po between 7 to 11 days. Type of series: organism-based, Canis lupus familiaris. The arrangement: route oral. Particulars: in vivo. The essentials:
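Beagle dogs, 8-9 months old, given drug as bulk powder in gelatin capsules orally on days 1-4, at 0.0116 mmol/kg/day as base. Daily clinical observation. Methemoglobin measured by co-oximetry from jugular or cephalic blood, predose on days 1, 2 and 4, then through day 29.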

Sodium stibogluconate: the figures for the inhibition in the series with Leishmania donovani [1], with Leishmania donovani [3] and in the series on Leishmania donovani [4] were 13.8%, 99.3% and 59.4%, respectively. The median effective dose (ED50) with Leishmania donovani [2] amounted to 27.7 mg/kg. The ED90 in the series with Leishmania donovani [2] was > 45 mg/kg.

With `COc1cc(N[C@H](C)CCCN)c2nccc(C)c2c1Oc1ccc(Cl)c(Cl)c1.O=C(O)CCC(=O)O`, the Activity in the series on Plasmodium berghei [5] is on record as 0%; in the series on Plasmodium berghei [10], 0.2%; in the series on Plasmodium berghei [19], 0%; with Canis familiaris [21], “Toxic”. Further, the outcome in the series on Pneumocystis carinii [6], in the series on Pneumocystis carinii [7], with Pneumocystis carinii [11], in the series on Pneumocystis carinii [12], with Pneumocystis carinii [16] and in the series on Pneumocystis carinii [18] was Active. Besides, the outcome in the series with Pneumocystis carinii [20], in the series with Pneumocystis carinii [22] and in the series on Pneumocystis carinii [31] was Active. In addition, the result with Plasmodium berghei [8], in the series on Plasmodium berghei [9], in the series with Plasmodium berghei [14], in the series with Plasmodium berghei [25] and in the series on Plasmodium berghei [30] was inactive. Further, the MST was 8.4 days in the series on Plasmodium berghei [13], 4.6 days in the series with Plasmodium berghei [26], 11.6 days in the series on Plasmodium berghei [28] and 20.5 days in the series with Plasmodium berghei [29]. Further, in the series on Leishmania donovani [15], the ED90 was 3.61 mg/kg. It took a dose of 1.28 mg/kg to reach the 50% effect level in the series on Leishmania donovani [15] (Leishmania donovani, HU3) (ED50). Besides, in the series on Leishmania donovani [17], the inhibition in vivo at 5 mg/kg/day worked out at 98%. Further, the inhibition in vivo at 100 mg/kg/day with Leishmania donovani [23] stood at 99.8%. In addition, the inhibition in vivo at 10 mg/kg/day with Leishmania donovani [24] turned out to be 99.3%. Besides, the inhibition in vivo at 0.4 mg/kg/day in the series with Leishmania donovani [27] worked out at 61.5%.

Regarding `COc1cc(C)c2c(Oc3cccc(C(F)(F)F)c3)c(OC)cc(NC(C)CCCN)c2n1` (centres undefined) [TAFENOQUINE], in the series on Canis familiaris [32], the Activity entry is listed as “Toxic”.
